Data from PMC2741613 (Journal of the American Chemical Society, 2009).
pKi: −log10 of the molar value.

Experiments:
[1] = biological target: T1, VHX (Homo sapiens, UniProt Q9NRW4); assay: PTP activity assay with pNPP, VHX; type: biochemical
T1 sequence (Q9NRW4 1-184): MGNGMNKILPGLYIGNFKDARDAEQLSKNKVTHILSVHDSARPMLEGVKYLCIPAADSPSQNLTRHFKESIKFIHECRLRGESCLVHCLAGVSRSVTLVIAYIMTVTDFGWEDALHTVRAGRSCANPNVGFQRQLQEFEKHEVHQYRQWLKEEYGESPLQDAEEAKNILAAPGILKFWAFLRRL
Method in brief: (§1)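 Reactions started by adding enzyme to mixtures with various pNPP and test-compound concentrations. Rates were fitted with an enzyme-kinetics model for Ki.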

[2] = biological target: LAR (Homo sapiens, UniProt P10586); assay: PTP activity assay with pNPP, LAR; type: biochemical
Method in brief: as §1

[3] = test system: pSrc527 in PTP1B−/− mouse embryo fibroblast cells; assay: Src phosphorylation at Tyr527 in cells; type: cell-based; conditions: treated for two hours, various concentrations
Method in brief: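 PTP1B−/− mouse embryo fibroblasts at 80% confluence were exposed to test compound for two hours, then lysed and cleared at 15,000 rpm for 10 min. 30 μg total protein run on SDS-PAGE and blotted to PVDF. Probed with anti-pSrc416, anti-pSrc527 and anti-Src antibodies, HRP-conjugated secondaries.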

[4] = biological target: VHR (Homo sapiens, UniProt P51452); assay: PTP activity assay with pNPP, VHR; type: biochemical
Method in brief: as §1

[5] = biological target: T2, Lyp (Homo sapiens, UniProt Q9Y2R2); assay: PTP activity assay with pNPP, Lyp; type: biochemical
T2 sequence (Q9Y2R2 1-807): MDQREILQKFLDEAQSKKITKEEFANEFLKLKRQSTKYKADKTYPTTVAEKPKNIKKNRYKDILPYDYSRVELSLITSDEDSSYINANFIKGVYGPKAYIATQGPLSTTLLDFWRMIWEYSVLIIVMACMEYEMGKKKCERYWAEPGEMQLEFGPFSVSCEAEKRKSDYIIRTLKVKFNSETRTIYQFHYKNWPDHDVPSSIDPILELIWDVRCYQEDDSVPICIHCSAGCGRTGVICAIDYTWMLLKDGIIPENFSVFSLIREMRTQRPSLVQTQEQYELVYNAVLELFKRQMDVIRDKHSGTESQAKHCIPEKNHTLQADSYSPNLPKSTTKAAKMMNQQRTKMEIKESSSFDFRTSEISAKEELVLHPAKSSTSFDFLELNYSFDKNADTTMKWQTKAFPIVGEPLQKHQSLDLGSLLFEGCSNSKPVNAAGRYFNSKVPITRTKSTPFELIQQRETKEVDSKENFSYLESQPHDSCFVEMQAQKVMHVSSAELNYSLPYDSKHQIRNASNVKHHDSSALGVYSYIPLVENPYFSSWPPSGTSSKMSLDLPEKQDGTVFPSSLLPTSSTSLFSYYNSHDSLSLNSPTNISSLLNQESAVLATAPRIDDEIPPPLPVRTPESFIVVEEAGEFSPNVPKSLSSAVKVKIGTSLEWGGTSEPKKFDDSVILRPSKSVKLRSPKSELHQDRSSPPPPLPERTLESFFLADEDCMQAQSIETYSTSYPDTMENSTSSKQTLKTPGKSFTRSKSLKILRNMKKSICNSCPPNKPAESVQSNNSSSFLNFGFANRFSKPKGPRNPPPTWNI

Chain of VHR (P51452 whole entry, species assumed): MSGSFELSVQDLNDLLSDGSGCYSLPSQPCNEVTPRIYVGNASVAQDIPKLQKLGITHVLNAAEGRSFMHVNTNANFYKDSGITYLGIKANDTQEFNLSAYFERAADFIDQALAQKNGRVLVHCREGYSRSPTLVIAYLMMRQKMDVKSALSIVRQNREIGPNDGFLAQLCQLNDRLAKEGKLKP
Chain of LAR (P10586 30-1907, species assumed): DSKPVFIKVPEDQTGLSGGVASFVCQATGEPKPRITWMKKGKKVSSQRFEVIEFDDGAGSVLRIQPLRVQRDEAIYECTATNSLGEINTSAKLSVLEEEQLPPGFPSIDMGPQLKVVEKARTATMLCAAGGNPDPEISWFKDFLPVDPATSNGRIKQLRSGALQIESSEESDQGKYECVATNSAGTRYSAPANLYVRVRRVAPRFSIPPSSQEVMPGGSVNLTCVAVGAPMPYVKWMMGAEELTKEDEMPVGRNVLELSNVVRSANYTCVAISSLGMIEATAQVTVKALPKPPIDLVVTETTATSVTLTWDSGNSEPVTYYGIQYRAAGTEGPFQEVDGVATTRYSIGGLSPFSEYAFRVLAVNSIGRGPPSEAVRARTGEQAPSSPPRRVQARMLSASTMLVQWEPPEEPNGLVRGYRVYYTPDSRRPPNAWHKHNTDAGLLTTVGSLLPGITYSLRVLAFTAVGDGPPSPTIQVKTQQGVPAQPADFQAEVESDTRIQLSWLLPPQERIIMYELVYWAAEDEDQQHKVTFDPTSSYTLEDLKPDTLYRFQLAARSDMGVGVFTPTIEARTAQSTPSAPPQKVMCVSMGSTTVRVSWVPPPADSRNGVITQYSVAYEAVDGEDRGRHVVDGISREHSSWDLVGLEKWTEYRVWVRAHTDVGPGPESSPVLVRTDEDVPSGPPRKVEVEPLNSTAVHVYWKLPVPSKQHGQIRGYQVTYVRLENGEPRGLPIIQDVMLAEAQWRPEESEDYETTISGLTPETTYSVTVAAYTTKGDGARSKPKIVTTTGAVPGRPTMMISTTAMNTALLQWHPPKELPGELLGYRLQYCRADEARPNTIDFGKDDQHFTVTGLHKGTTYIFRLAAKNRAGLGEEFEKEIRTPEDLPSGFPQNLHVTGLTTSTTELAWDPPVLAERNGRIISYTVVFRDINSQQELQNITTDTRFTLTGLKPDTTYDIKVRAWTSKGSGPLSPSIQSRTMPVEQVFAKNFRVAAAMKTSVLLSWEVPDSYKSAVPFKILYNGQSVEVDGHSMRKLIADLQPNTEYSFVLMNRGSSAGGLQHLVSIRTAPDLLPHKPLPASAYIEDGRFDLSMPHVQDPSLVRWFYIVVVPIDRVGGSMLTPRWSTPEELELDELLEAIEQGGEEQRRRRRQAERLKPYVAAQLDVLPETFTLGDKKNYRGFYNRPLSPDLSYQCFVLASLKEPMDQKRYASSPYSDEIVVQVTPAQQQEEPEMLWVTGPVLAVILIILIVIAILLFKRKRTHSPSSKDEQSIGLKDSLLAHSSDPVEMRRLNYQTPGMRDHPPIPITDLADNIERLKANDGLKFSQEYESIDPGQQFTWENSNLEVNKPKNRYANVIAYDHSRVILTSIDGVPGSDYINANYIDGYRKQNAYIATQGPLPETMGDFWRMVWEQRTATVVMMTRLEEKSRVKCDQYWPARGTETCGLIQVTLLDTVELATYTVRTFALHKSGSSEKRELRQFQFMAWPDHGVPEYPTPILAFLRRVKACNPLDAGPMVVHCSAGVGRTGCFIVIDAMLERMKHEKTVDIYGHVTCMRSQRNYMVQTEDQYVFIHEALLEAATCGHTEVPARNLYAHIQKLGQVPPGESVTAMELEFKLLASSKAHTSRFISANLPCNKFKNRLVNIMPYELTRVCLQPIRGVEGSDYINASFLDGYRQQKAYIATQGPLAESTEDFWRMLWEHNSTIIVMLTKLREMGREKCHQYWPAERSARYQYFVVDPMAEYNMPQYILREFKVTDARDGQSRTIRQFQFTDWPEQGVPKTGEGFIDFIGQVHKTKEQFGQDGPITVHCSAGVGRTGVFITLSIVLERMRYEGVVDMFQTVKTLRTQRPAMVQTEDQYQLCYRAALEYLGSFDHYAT

CCc1ccc(C(=O)NCCCC[C@H](NC(=O)[C@H](Cc2ccc(C(F)(F)P(=O)(O)O)cc2)NC(=O)[C@H](Cc2ccccc2)NC(=O)CO[C@H]2C[C@@H](C)CC[C@@H]2C(C)C)C(N)=O)cc1 [Compound 8]
pKi [1]: < 6.00
pKi [2]: < 6.00
effect on pSrc527 phosphorylation [3]: no significant change
pKi [4]: < 6.00
pKi [5]: < 6.00
